Reference: ChEMBL document CHEMBL3045213, “Antifungal activity of thiophenes from Echinops ritro” (J Agric Food Chem, 2006)
Calls of active or inactive are those of the source. No cut-off for these calls is given here.

Legend:
Fusarium oxysporum [1] = assay: Antifungal activity against Fusarium oxysporum after 48 hr by 96-well microtiter based microdilution method; type: functional, organism-based
Summary of the method: (§1)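 Conidia from 7–10-day PDA cultures (24 °C, 12-h photoperiod) were counted photometrically from %T at 625 nm. Compounds were taken from 12 mM stocks in 95% ethanol, diluted 1:4 in MOPS-buffered RPMI, and tested at six final concentrations (1.55–50.0 µM) with incubation under the same growth conditions.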

Phomopsis obscurans [2] = assay: Antifungal activity against Phomopsis obscurans after 48 hr by 96-well microtiter based microdilution method; type: functional, organism-based; conditions: Paraphomopsis obscurans; summary of the method: as §1
[3] = tested on: Colletotrichum gloeosporioides; assay: Antifungal activity against Colletotrichum gloeosporioides after 48 hr by 96-well microtiter based microdilution method; type: functional, organism-based; summary of the method: as §1
Phomopsis viticola [4] = assay: Antifungal activity against Phomopsis viticola after 48 hr by 96-well microtiter based microdilution method
[5] = tested on: Colletotrichum gloeosporioides; assay: Growth inhibition of Colletotrichum gloeosporioides at 3 uM after 48 hr by 96-well microtiter based microdilution method; type: functional; conditions: read-out: GI
Summary of the method: (§2)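 Three-point broth microdilution used final concentrations of 0.3, 3.0 and 30.0 µM, diluted from 12 mM ethanol stocks into MOPS-buffered RPMI. Conidial inoculum was counted photometrically at 625 nm and incubated at 24 °C with a 12-h photoperiod. A620 was read at 48 h and converted to percent growth inhibition. Controls were inoculated broth wells and solvent wells without inoculum.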

[6] = tested on: Colletotrichum gloeosporioides; assay: Growth inhibition of Colletotrichum gloeosporioides at 0.3 to 30 uM after 48 hr by 96-well microtiter based microdilution method; type: functional, organism-based
Summary of the method: (§3)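 Conidia from 7-10-day-old PDA cultures adjusted photometrically (%T at 625 nm) to 1.0 × 10^6 conidia/mL. Compounds dissolved in 95% ethanol at 12 mM (stock) and diluted 1:4 with MOPS-buffered RPMI. Final concentrations were 0.3, 3.0, 30.0 µM in 96-well plates. Incubated at 24 °C with a 12-h photoperiod. Growth was read as absorbance at 620 nm at 48 h. Percent inhibition was pooled from two experiments replicated in time. Controls were broth+inoculum and solvent+broth wells.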

Colletotrichum fragariae [7] = assay: Growth inhibition of Colletotrichum fragariae at 3 uM after 48 hr by 96-well microtiter based microdilution method; type: functional, organism-based; summary of the method: as §2
Fusarium oxysporum [8] = assay: Antifungal activity against Fusarium oxysporum after 72 hr by 96-well microtiter based microdilution method; type: functional, organism-based; summary of the method: as §1
Phomopsis obscurans [9] = assay: Antifungal activity against Phomopsis obscurans after 72 hr by 96-well microtiter based microdilution method; type: functional, organism-based; conditions: Paraphomopsis obscurans; summary of the method: as §1
Colletotrichum acutatum [10] = assay: Growth inhibition of Colletotrichum acutatum at 3 uM after 48 hr by 96-well microtiter based microdilution method; type: functional, organism-based; summary of the method: as §2
Fusarium oxysporum [11] = assay: Growth inhibition of Fusarium oxysporum at 0.3 to 30 uM after 48 hr by 96-well microtiter based microdilution method; type: functional, organism-based; summary of the method: as §3
[12] = tested on: Colletotrichum gloeosporioides; assay: Antifungal activity against Colletotrichum gloeosporioides after 72 hr by 96-well microtiter based microdilution method; type: functional, organism-based; summary of the method: as §1
Botrytis cinerea [13] = assay: Antifungal activity against Botryotinia fuckeliana after 72 hr by 96-well microtiter based microdilution method; type: functional, organism-based; summary of the method: as §1
Colletotrichum fragariae [14] = assay: Antifungal activity against Colletotrichum fragariae after 72 hr by 96-well microtiter based microdilution method; type: functional, organism-based; summary of the method: as §1
Botrytis cinerea [15] = assay: Antifungal activity against Botryotinia fuckeliana after 48 hr by 96-well microtiter based microdilution method; type: functional, organism-based; summary of the method: as §1
Fusarium oxysporum [16] = assay: Growth inhibition of Fusarium oxysporum at 0.3 uM after 48 hr by 96-well microtiter based microdilution method; type: functional; conditions: read-out: GI
Summary of the method: (§4)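 F. oxysporum conidia (photometric count, %T 625 nm) were tested in MOPS-buffered RPMI broth microdilution at final concentrations of 0.3, 3.0 and 30.0 µM, diluted from 12 mM ethanol stocks. Plates were incubated at 24 °C with a 12-h photoperiod, and A620 was read at 48 h. Mean percent growth inhibition was pooled from two experiments replicated in time.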

Phomopsis viticola [17] = assay: Antifungal activity against Phomopsis viticola after 72 hr by 96-well microtiter based microdilution method
Colletotrichum acutatum [18] = assay: Antifungal activity against Colletotrichum acutatum after 72 hr by 96-well microtiter based microdilution method; type: functional, organism-based; summary of the method: as §1
Colletotrichum fragariae [19] = assay: Antifungal activity against Colletotrichum fragariae after 48 hr by 96-well microtiter based microdilution method; type: functional, organism-based; summary of the method: as §1
Fusarium oxysporum [20] = assay: Growth inhibition of Fusarium oxysporum at 3 uM after 48 hr by 96-well microtiter based microdilution method; type: functional; conditions: read-out: GI; summary of the method: as §4
Colletotrichum acutatum [21] = assay: Antifungal activity against Colletotrichum acutatum after 48 hr by 96-well microtiter based microdilution method; type: functional, organism-based; summary of the method: as §1
[22] = tested on: Colletotrichum gloeosporioides; assay: Growth inhibition of Colletotrichum gloeosporioides at 30 uM after 48 hr by 96-well microtiter based microdilution method; type: functional; conditions: read-out: GI; summary of the method: as §3
Fusarium oxysporum [23] = assay: Growth inhibition of Fusarium oxysporum at 30 uM after 48 hr by 96-well microtiter based microdilution method; type: functional; conditions: read-out: GI; summary of the method: as §3

SMILES	IC50 (Fusarium oxysporum [1])	IC50 (Phomopsis obscurans [2])	IC50 [3]	IC50 (Phomopsis viticola [4])	growth inhibition (GI) [6]	IC50 (Fusarium oxysporum [8])	IC50 (Phomopsis obscurans [9])	growth inhibition (GI) (Fusarium oxysporum [11])	IC50 [12]	IC50 (Botrytis cinerea [13])	IC50 (Colletotrichum fragariae [14])	IC50 (Botrytis cinerea [15])	IC50 (Phomopsis viticola [17])	IC50 (Colletotrichum acutatum [18])	IC50 (Colletotrichum fragariae [19])	IC50 (Colletotrichum acutatum [21])	inhibition of growth at 30 µM [22]	inhibition of growth at 30 µM (Fusarium oxysporum [23])	other results
c1csc(-c2ccc(-c3cccs3)s2)c1 [ALPHA-TERTHIENYL]	5 µM	7.2 µM	< 1.6 µM	< 6.3 µM	Active	> 50 µM	9.6 µM	Active	< 1.6 µM	> 50 µM	9 µM	> 50 µM	< 6.3 µM	5.3 µM	4.9 µM	3 µM			inhibition of growth at 3 µM [5]: 98%; growth inhibition (GI) (Colletotrichum fragariae [7]): Active; growth inhibition (GI) (Colletotrichum acutatum [10]): Active; inhibition of growth at 0.3 µM (Fusarium oxysporum [16]): 25%; inhibition of growth at 3 µM (Fusarium oxysporum [20]): 98%
CC#CC#Cc1ccc(C#CC(Cl)COC(C)=O)s1 (stereo not given)					Active			Active									81%	82%	
OCCC#Cc1ccc(-c2cccs2)s1					Active			Active											
C(#C[C@@H]1CC[C@H]1C#Cc1ccc(-c2cccs2)s1)c1ccc(-c2cccs2)s1					inactive			inactive											
CC(C)CC(=O)OCCC#Cc1ccc(-c2cccs2)s1					inactive			inactive											
C(#C[C@@H]1CC[C@@H]1C#Cc1ccc(-c2cccs2)s1)c1ccc(-c2cccs2)s1					inactive			inactive											
O=C1C2CC=CCC2C(=O)N1SC(Cl)(Cl)Cl (stereo not given) [CAPTAN]	2.2 µM	2.4 µM	< 1.6 µM	18 µM		5.8 µM	3.9 µM		< 1.6 µM	< 1.6 µM	2.1 µM	< 1.6 µM	20 µM	2.1 µM	< 1.6 µM	< 1.6 µM			
C=CC#Cc1ccc(-c2cccs2)s1	> 50 µM	> 50 µM	4.2 µM	19.5 µM	Active	> 50 µM	> 50 µM	Active	10.2 µM	> 50 µM	46 µM	> 50 µM	22 µM	28.5 µM	28 µM	7.6 µM	96%	96%	
CC(=O)OCC(C#Cc1ccc(-c2cccs2)s1)OC(C)=O (stereo not given)					inactive			inactive											
CC#CC#Cc1ccc(C#CCCO)s1	9.5 µM	2.9 µM	2.6 µM	< 1.6 µM	Active	20 µM	13.5 µM	Active	6 µM	41 µM	12.5 µM	29.4 µM	4 µM	19.2 µM	4.4 µM	3.5 µM	100%	100%	
